# Bioassay records as filed in PubChem BioAssay.
# T cruzi repl = blocks replication of Trypanosoma cruzi. T. cruzi beta-gal in NIH3T3, luminescence, 90 h. inhibition, % (concentration not given with the values). actives 1.4% (n = 300,000);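 active means mean inhibition across valid replicates above about 55%, limit read from the data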;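 further: signal also drops with host cell toxicity which is not excluded here; 0% = plate median of DMSO wells and 100% = zero luminescence signal; higher percent means less beta-gal luminescence so fewer parasites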
#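 System: Mouse NIH/3T3 fibroblasts infected with β-gal-expressing T. cruzi Tulahuen C4 | Quantity: NIH/3T3 cells, 5,000 per well | Reagent: 5000 reporter trypomastigotes per well | Dosing: Compound pinned at 50 nL/well, DMSO | Schedule: 3 h host attachment, then at least 90 h co-culture | Detection: GalScreen luminescence, 60 min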
# DTT redox prof = compounds producing H2O2 with reducing agent – biochemical, NIH compound library profiling, artefact control for MLSCN library redox annotation, primary screen | actives 0.03% (n = 200,000) | AID 878 | DTT-dependent redox cycling H2O2, phenol red/HRP absorbance; 100% = 100 µM peroxide control, 0% = buffer | activation, % at 10 µM;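 active means activation of at least 50% relative to the plate's high and low controls in the primary single-dose screen; inactive means activation below 50%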;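 further: compound incubated with DTT at 0.8 mM final as the reducing agent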
# Hep lipid drop = modulators of hepatic lipid droplet formation. actives 0.4% (n = 240,000). AML12 mouse hepatocytes, oleate lipid droplets, BODIPY imaging. inhibition, % at 6.5 µM;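 active means lipid droplet intensity inhibited by at least 50%, with more than 500 cells counted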
#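 Assay system: AML12 mouse liver cells | Compound dosing: One dose, 6.5 µM compound | Read-out basis: Droplet intensity reduction, % inhibition | Measured by: Fluorescence imaging, 20x objective, two fields per well | Schedule: Overnight treatment with compound plus oleate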
# L major viab = reduces viability of Leishmania major promastigotes; actives 9% (n = 200,000); AID 1063; resazurin fluorescence viability; inhibition, % at 10 µM; in the data active means inhibition above about 50%;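 further: promastigotes grown with compound for 44 hours at 28 °C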
# MPTP block = inhibitors of mitochondrial permeability transition pore; isolated mouse mitochondria, Ca2+ swelling absorbance, 30 min; inhibition, % at 10 µM; actives 1.4% (n = 360,000); AID 602449;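 active means inhibition of 50% or more, scaled per plate between neutral and stimulator controls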;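 further: 0% = DMSO wells given calcium and 100% = 1 mM EGTA wells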
# Rh123 counter = Rhodamine 123 counter-screen of mitochondrial pore hits. shares compounds with MPTP block. isolated mitochondria, membrane potential, Rhodamine 123 fluorescence. inhibition, % at 10 µM. actives 78% (n = 5,000); in the data active means inhibition above about 22%;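 further: 0% = DMSO vehicle and 100% = positive control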
# MPTP swell DR = dose response confirmation of mitochondrial permeability transition pore inhibitors | IC50, µM | shares compounds with MPTP block | actives 58% (n = 780) | AID 651561 | isolated mitochondria swelling, absorbance; in the data active means IC50 below about 20 µM
# MPTP counter DR = MPTP inhibitor counter-screen activity, dose response; actives 49% (n = 780); isolated mitochondria counterscreen, fluorescence read-out; AID 651564; shares compounds with MPTP block; IC50, µM; in the data active means IC50 below about 80 µM
# * marks the source's active call; other numbers are inactive results; i = inactive; ? = inconclusive; . = no result shown. Many of the other results were omitted from the sample, so hits are more common in it than they were.
SMILES,T cruzi repl,DTT redox prof,Hep lipid drop,L major viab,MPTP block,Rh123 counter,others
O=c1cc(CN2CCN(c3ccccc3)CC2)c2ccccc2o1,.,.,.,.,-2,.,
Cc1cn2c(N)c(C=C3C=C(Cl)C(=O)C(Cl)=C3)c(=O)nc2s1,-1,-1,14,2,87*,83*,
O=C(Nc1nnc(C(F)(F)F)s1)c1ccc(Br)s1,5,0,-18,10,78*,75*,
CC(NC(=S)NC1CCCCC1)c1ccc(C(C)(C)C)cc1 (stereo not drawn),42,.,-16,.,53*,106*,
Cc1ccc(S(=O)(=O)c2nc(Nc3ccccc3)sc2Cl)cc1,16,1,-44,24,85*,85*,
Cc1ccc(C(C)C)c(OCC(O)CN2CCc3ccccc3C2)c1 (stereo not drawn),14,.,-66,.,98*,92*,
CC1CCC(NC(=O)c2cccc(S(=O)(=O)N3CCN(c4ccccc4)CC3)c2)CC1 (stereo not drawn),9,.,.,.,76*,18,MPTP swell DR=i;MPTP counter DR=>80
COCCCN(C(=S)Nc1cc(Cl)cc(Cl)c1)C(C)c1ccccn1 (stereo not drawn),6,.,5,.,91*,87*,
Cc1cccc(NC(=O)Nc2ccc(Oc3c(F)c(F)c(F)c(F)c3F)cc2)c1,36,2,.,0,88*,60*,
Nc1nonc1C(=O)NCCNCc1cc(Br)ccc1OCc1ccccc1F,29,2,-75,66*,84*,80*,
O=C(Nc1ccc(F)c(F)c1)NC1CCCCC1,2,0,2,-1,53*,89*,
CCNC(=S)N(CCc1c(C)[nH]c2ccc(C)cc12)Cc1cccs1,40,0,-22,39,0,.,
CS(=O)(=O)Nc1ccccc1C(=O)Nc1cc(Cl)cc(Cl)c1,-25,-1,-2,-6,97*,83*,
CSc1ncc(Cl)c(C(=O)C(C#N)c2nc3c(C)cc(C)cc3c(=O)[nH]2)n1 (stereo not drawn),-12,-1,-3,-8,91*,73*,
Cc1cccc(C(=O)Nc2cccc(C(=O)N3CCOCC3)c2)c1,-3,0,22,20,0,.,
OC[C@@H]1CN(Cc2cccs2)C[C@H](n2cnc3c(NC4CCC4)ncnc32)O1,.,.,.,.,0,.,
O=C(Nc1ccc(Cl)cc1)Nc1cnccn1,4,0,-1,-7,53*,70*,
CC1(C)CC(=O)C(=Cc2cn(CCC#N)nc2-c2ccc(F)cc2)C(=O)C1,-3,0,4,1,63*,41*,
CC(C)C[C@@H](CO)N1CCN(Cc2cccc(C#N)c2)CCC1=O,-18,.,-6,.,0,.,
CN(c1ccccc1)S(=O)(=O)c1cccc(NC(=O)c2ccncc2)c1,5,.,19,.,96*,69*,
CCc1cccc(NC(=O)Nc2cccs2)c1,15,1,9,6,79*,99*,
COc1cc(S(=O)(=O)Nc2ccc(C)cc2)ccc1N=Cc1c(C)[nH]n(-c2ccccc2)c1=O,-7,0,-24,1,-2,.,
CCOC(=O)CN(C(=O)CSc1nnc(CNc2ccc(F)cc2)o1)c1ccccc1,2,1,.,14,0,.,
O=C(Nc1nnc([C@@H]2C[C@H](O)[C@@H](CO)O2)s1)c1ccc(Oc2ccccc2)cc1,.,.,.,.,-2,.,
COc1ccc(NC(=O)Nc2nc3ccccc3s2)cc1,14,.,6,.,64*,81*,
SMILES,T cruzi repl,DTT redox prof,Hep lipid drop,L major viab,MPTP block,Rh123 counter,others
CC(=O)Nc1nc(N)n(-c2ccccc2)n1,-11,0,2,-5,-1,.,
CSc1cccc(NC(=O)Nc2ccccc2)c1,10,-1,-4,2,88*,110*,
COc1ccccc1CC(=O)Nc1ccc([N+](=O)[O-])cc1O,-6,0,8,-3,54*,82*,
O=C(Nc1ccc(S(=O)(=O)N2CCCCC2)cc1)c1ccccc1Cl,-7,0,.,18,0,.,
CC(C)N(C(=S)NCc1ccccc1)C(C)C,-20,0,6,2,-1,.,
CCCS(=O)(=O)NC(=O)C1(C)CCCN(C(=O)c2ccccc2F)C1 (stereo not drawn),.,.,.,.,0,.,
CC(=O)/C(N)=N/Nc1cccc(Cl)c1,5,0,6,17,7,.,
CCOc1ccc(CCNC(=O)CCc2nnc3ccc(N4CCOCC4)nn23)cc1,-9,.,6,.,-2,.,
CCC(C)(C)n1nnnc1C(c1cc2cccc(C)c2[nH]c1=O)N1CCCC1 (stereo not drawn),-6,0,22,1,0,.,
Cc1ccc(NC(=O)COc2ccc(N(C)C(=O)C(C)(C)C)cc2)cc1S(=O)(=O)N1CCCCC1,.,.,.,.,93*,100*,
O=C(NC(=S)Nc1nc(-c2cccc([N+](=O)[O-])c2)cs1)c1cc(Cl)ccc1Cl,16,-1,-8,5,57*,13,MPTP swell DR=19*;MPTP counter DR=<2.5*
Cc1cc(Nc2cccc(Cl)c2)nc(NCc2ccccc2)n1,58*,-1,-8,100*,82*,87*,
Cc1onc(-c2ccccc2)c1CNC(=O)Nc1ccc(C(F)(F)F)cc1,56*,.,-8,.,78*,83*,
Cc1cc(C)c(C(=O)N2CCCC(N3CCN(c4ccc(F)cc4)CC3)C2)o1 (stereo not drawn),22,.,10,.,0,.,
CSc1cccc(NC(=O)CCCOc2ccc(Cl)cc2C)c1,8,1,16,-3,75*,81*,
CNCc1ccccc1OCc1ccc(F)cc1,-13,1,-17,5,2,.,
CCCCCCSc1ccc([C@H]2N[C@@](C)(C(=O)OC)[C@H]3C(=O)N(CC)C(=O)[C@@H]23)cc1,17,.,.,.,1,.,
CCC(c1nc2ccccc2[nH]1)N(CCCn1ccnc1)C(=O)c1ccc(C(F)(F)F)cc1 (stereo not drawn),.,.,.,.,-1,.,
O=C(Nc1cc(Cl)ccc1O)c1snnc1-c1ccccc1,4,2,.,9,94*,91*,
O=C(Nc1ccccc1)Nc1cc(Cl)cc(Cl)c1,?,0,11,4,101*,100*,
CCNC(=S)Nn1cnc2ccccc21,-3,.,-8,.,-1,.,
COc1ccc(C(=O)COC(=O)CN2C(=O)C3C4C=CC(C5CC45)C3C2=O)cc1 (stereo not drawn),-12,0,-2,-6,1,.,
O=C(O)CCC(=O)N1CCN(S(=O)(=O)c2ccc3ccccc3c2)CC1,-2,.,1,.,-1,.,
Cc1ccccc1C1C(C#N)=C2NC(=O)c3c(sc4c3CCCCC4)N2C2=C1C(=O)CC(C)(C)C2 (stereo not drawn),-8,-4,.,29,.,.,
CC(C#N)(NC(=O)CN1CCN(S(=O)(=O)c2cccc(F)c2)CC1)C1CC1 (stereo not drawn),.,.,.,.,2,.,
CC(=O)Nc1ccc(S(=O)(=O)N2CCN(CC3CC4C=CC3C4)CC2)cc1 (stereo not drawn),-6,0,5,8,-3,.,
